Screening data: PubChem, several laboratories
NPY-Y1 antag – antagonists of human neuropeptide Y receptor Y1; AID 1040; hit rate 1% among 200,000; P25929; inhibition, % at 3.6 µM; HEK293-CNG Y1 cells, membrane potential fluorescence; NPY at EC95, then isoproterenol;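 active means inhibition above the campaign mean inhibition of all tested compounds plus 3 SD, cut at about 20% in these data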;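 further: 0% = DMSO wells given NPY plus isoproterenol and 100% = isoproterenol alone without NPY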
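Material: HEK293 cells co-expressing NPY Y1 receptor and cyclic-nucleotide gated channel. Timing: compound incubation 1 h at room temperature, readout 45 min post-stimulation. Signal: fluorescence, membrane potential probe.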
NPY1 pot ag – human NPY-Y1 potentiation or agonism, primary screen; NPY-Y1 expressing cells, potentiator/agonist activation; activation, % at 3.6 µM; hit rate 0.37% among 220,000; AID 1304; in the data active means activation above about 33%, passing the limit was not always enough;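 further: cells stimulated with NPY at EC10 then isoproterenol at EC100; 0% = low agonist plus stimulus and 100% = saturating agonist plus stimulus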
NPY-Y2 antag – NPY-Y2 (human) receptor antagonism; P49146; NPY-Y2 expressing cells, antagonist mode; inhibition, % at 2.7 µM; hit rate 0.99% among 140,000; in the data active means inhibition above about 17%;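 further: 0% = vehicle with agonist challenge and 100% = reference antagonist with challenge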
Target sequence (P49146 whole entry, looked up): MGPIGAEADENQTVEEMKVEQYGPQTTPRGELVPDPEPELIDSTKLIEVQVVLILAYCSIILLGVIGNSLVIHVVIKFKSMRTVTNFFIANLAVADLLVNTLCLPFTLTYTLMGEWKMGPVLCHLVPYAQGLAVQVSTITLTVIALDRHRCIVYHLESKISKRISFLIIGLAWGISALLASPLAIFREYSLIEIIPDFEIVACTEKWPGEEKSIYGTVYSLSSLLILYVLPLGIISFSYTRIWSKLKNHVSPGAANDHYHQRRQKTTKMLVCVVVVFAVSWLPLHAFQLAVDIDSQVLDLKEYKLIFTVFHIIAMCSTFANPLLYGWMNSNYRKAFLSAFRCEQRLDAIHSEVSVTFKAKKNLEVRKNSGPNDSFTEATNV
EP2 modulator – modulators of human EP2 prostaglandin E2 receptor. P43116. EP2-expressing cells, cAMP HTRF FRET, PGE2 co-stimulation. induction, % at 25 µM. hit rate 0.83% among 260,000;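 active means compounds whose cAMP rise, as percent of the full-agonist control response, exceeds 60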;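 further: rat C6 glioma line stably carrying human EP2 under a CMV promoter; the protocol text gives 20 µM as final concentration; 100% = response of wells given 1 µM PGE2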
NPY-Y2 PAM-ag – potentiates or activates human NPY-Y2 receptor | P49146 | hit rate 0.45% among 220,000 | activation, % at 3.6 µM | cells expressing NPY-Y2, potentiator/agonist read-out; in the data active means activation above about 27%;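 further: cells stimulated with NPY near EC25 plus isoproterenol at EC100; 0% = vehicle plus submaximal agonist and 100% = vehicle plus saturating agonist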
PGE2 EP2 inh – inhibitors of human EP2 prostaglandin E2 receptor | C6 glioma cells expressing human EP2, cAMP TR-FRET; cells stimulated with saturating PGE2 | hit rate 0.52% among 260,000 | inhibition, % at 25 µM | AID 1422;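 active means percent inhibition above 40 after rounding to a whole number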;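 further: rat C6 glioma host cells with rolipram phosphodiesterase inhibitor present; the protocol text gives 20 µM as final concentration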
An asterisk follows results filed as active; · = no result given; ! = repeats disagree. Rows were chosen to be rich in hits. Some 2.8% of all compounds tested hit in one or more screens of this group.

SMILES	NPY-Y1 antag	NPY1 pot ag	NPY-Y2 antag	EP2 modulator	NPY-Y2 PAM-ag	PGE2 EP2 inh
COCC(=O)NCCNc1nc2ccc(C)cc2cc1C	0	-18	3	-18	-1	16
COC(=O)c1sc(NC(=O)c2cccc(Cl)c2)c(C#N)c1C	·	·	·	-39	·	9
Cc1ccc(CN2CCSc3ccc(C(=O)NCc4ccccn4)cc32)cc1	6	7	·	61*	1	9
NCCCCCc1nc2ccccc2[nH]1	·	·	·	6	·	7
CCOc1cc(/C=C2\C(=O)NC(=O)N(c3cccc(Br)c3)C2=O)ccc1O	·	·	·	-131	·	98*
CCc1c(-c2ccccc2)nc(N)c(C#N)c1-c1ccc(OC)c(OC)c1	·	·	·	23	·	9
CC1CCN(c2nc(-c3ccccc3O)nc3ccccc23)CC1	-1	-6	0	31	9	10
COc1ccc(NC(=O)CSc2nc3c(c(=O)n(C)c(=O)n3C)n2C(C)C)cc1	·	·	·	-12	·	9
CCCC(=O)N1c2cc(C)ccc2-c2c(ssc2=S)C1(C)C	·	·	·	67*	·	7
CCOC(=O)Cn1nnc2c(sc3nc4c(c(-c5ccc(Cl)cc5)c32)CCC4)c1=O	19	-23	22*	13	-14	15
N#Cc1nc(COc2ccc(F)cc2)oc1N1CCC(Cc2ccccc2)CC1	32*	-69	37*	-12	5	·
CCn1c(SCC(=O)Nc2ccc(NC(=O)c3ccc(C)cc3)cc2C)nnc1-c1cccs1	·	·	·	-12	·	8
CCS(=O)(=O)N1Cc2ccccc2CC1C(=O)Nc1nc2ccc(C)cc2s1 (centres undefined)	-9	46*	-4	-46	31*	8
CCOc1ccccc1-n1c(SCC(=O)Nc2ccccc2C)nnc1-c1ccncc1	·	·	·	-4	·	13
CC(C)CCNCC(O)CON=C1c2ccccc2-c2ccccc21 (centres undefined)	2	45*	·	12	45*	2
COc1ccc(CN(Cc2cnn(C)c2C)CC2CCCO2)c(OC)c1 (centres undefined)	·	·	·	-6	·	9
Cc1cc2cc3c(cc2nc1SCC(=O)Nc1cccc(F)c1)OCO3	·	·	·	66*	·	17
O=C(Nc1ccccc1)c1sccc1Oc1ccc([N+](=O)[O-])cc1F	6	-3	·	63*	1	11
CCC(CN1CCOCC1)NC(=O)C(Cc1ccc(F)cc1)c1ccccc1 (centres undefined)	·	·	·	-43	·	7
Cc1cccc(N(CC(=O)Nc2ccccc2-c2ccccc2)S(=O)(=O)c2ccccc2)c1C	11	-17	0	64*	-7	2
N#C[C@H](c1ccccc1)N1CCCN([C@@H](C#N)c2ccccc2)C1c1ccccc1O (some centres undefined)	·	·	·	4	·	43*
COc1cccc(-c2nnn(CC(=O)O)n2)c1	26*	-47	2	12	-33	5
O=C(c1ccccc1)c1coc2ccc(O)c(CN3CCOCC3)c12	2	-30	6	-8	-10	9
O=C(O)c1cc(-c2ccc3c(c2)OCO3)nc2ccccc12	6	2	5	5	-5	17
COc1ccc(-c2nc3ccccc3n2Cc2ccc(C)cc2)cc1	15	-16	12	62*	-16	9
SMILES	NPY-Y1 antag	NPY1 pot ag	NPY-Y2 antag	EP2 modulator	NPY-Y2 PAM-ag	PGE2 EP2 inh
O=C1CNCCCN2CCN(CCCNCC(=O)Nc3ccc(cc3)S(=O)(=O)c3ccc(cc3)NC(=O)CNCCCN3CCN(CCCNCC(=O)Nc4ccc(cc4)S(=O)(=O)c4ccc(cc4)N1)CC3)CC2	·	·	·	7	·	42*
CCOC(=O)CSc1nc(C2CCCCC2)nc2ccccc12	·	·	·	66*	·	10
Nc1nonc1C(=O)NCCN=Cc1cc(Cc2ccccc2)cc(Br)c1O	1	2	8	61*	5	·
CCN1C(=O)/C(=C\c2nc3ccccc3c(=O)n2-c2ccccc2)c2ccccc21	5	-27	0	43	-5	13
CC(CCc1nc2ccccc2s1)(c1ccc(O)cc1)c1ccc(O)cc1	·	·	·	-33	·	100*
COc1ccccc1C1CN(c2ccccc2)N=C1c1cccs1 (centres undefined)	2	5	4	68*	11	15
COCCNc1cc(C)nc2cc(-c3ccc(C)cc3)nn12	-7	8	·	62*	8	9
CC(=O)Nc1ccc(-c2nn3c(C)nnc3s2)cc1	·	·	·	-21	·	10
c1ccc2sc(SCN(C3CCCCC3)C3CCCCC3)nc2c1	·	·	·	21	·	43*
O=C(CSc1nnc(Cc2ccccc2)n1C1CCCCC1)Nc1ccc(Cl)s1	·	·	·	26	·	12
Nc1ncnc(Nc2ccc(F)cc2)n1	-3	-3	0	18	5	7
Cc1ccc(CN(Cc2cc3cccc(C)c3[nH]c2=O)C(=O)NC2CCCCC2)cc1	·	·	·	20	·	6
CCOC(=O)COc1ccccc1/C=C\[N+](=O)[O-]	-2	-6	4	-64	-5	92*
COc1cccc2sc(N(CCN(C)C)C(=O)/C=C/c3cccs3)nc12	-7	98*	·	-5	100*	10
Cc1cccnc1C1(O)CCN(C(=O)c2ccc3c(c2)C(=O)N(CC2CCCO2)C3=O)CC1 (centres undefined)	·	·	·	-21	·	6
COc1ccc2cc(C)c3nn(CC(=O)Nc4c(C)nn(C)c4C)c(=O)n3c2c1	·	·	·	-41	·	0
COC(=O)c1c(NC(=O)c2cccc(OC)c2)sc(C(=O)N2CCCCC2)c1C	·	·	·	-51	·	6
COc1ccc(NC(=O)CSc2nc(O)c(C(C)C)c(=O)[nH]2)cc1	·	·	·	-6	·	13
CCN(CC)C(=O)C1CCCN(Cc2nc(-c3cccs3)no2)C1 (centres undefined)	2	-10	·	-7	-11	6
O=C(NC(=O)N1CCCc2ccccc21)c1ccccc1	1	-3	·	21	8	6
CC[C@@H](Cn1ncc2ccccc2c1=O)NC(=O)c1ccco1	·	·	·	12	·	1
CCOC(=O)C1=C(C)N(C)C(=S)NC1c1cccc(Cl)c1Cl (centres undefined)	9	-8	·	64*	-9	9
O=C(O)c1ccc(NC(=S)NC(=O)c2cccc(COc3ccccc3)c2)cc1	3	-15	·	58	0	10
CN1/C(=C/C(=O)c2ccc(Cl)cc2)Sc2cc3c(cc21)OCO3	-5	32	3	-62	23	75*
C#CCn1cc(/C=N/Nc2nc3ccccc3[nH]2)c2ccccc21	-8	45*	-1	-86	49*	23
